Data from paper PMC7113734 (Antiviral Research, 2016).
≈ marks a conversion by molar mass, not a printed value. Like-named read-outs stand apart in the source and are kept apart here.

Experiments:
[1] = system: drug-resistant HIV-1 strains; experiment: Antiviral activity against drug-resistant HIV-1 strains in MT-4; assay type: cell-based; conditions: for EC50: MT-4
[2] = system: HIV attachment to HeLa-CD4-LTR-β-gal cells; experiment: Attachment inhibition assay; assay type: cell-based, HIV-1; conditions: Human immunodeficiency virus 1, read-out: Attachment inhibition EC50 ± SD
[3] = system: drug resistant clinical HIV isolates; experiment: Antiviral activity against drug-resistant HIV-1 in PBMCs; assay type: cell-based; conditions: Human immunodeficiency virus 1, PBMC
[4] = system: HIVIIIB; experiment: Cell-to-cell virus transmission assay in CEM-SS cells; assay type: cell-based, HIV-1
[5] = system: HIV strain 92US727; experiment: Cell-to-cell virus transmission assay in fresh human PBMCs; assay type: cell-based, HIV-1
Summary of the method: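 HIV-infected fresh human PBMCs treated 3 days with six concentrations of test compound. Passaged every 3 days for three passages at fixed compound concentration; 80% of culture volume replaced with fresh compound-containing medium and uninfected cells. Cell-free supernatants collected on sub-culture days for RT activity and extracellular p24 antigen. TCID50 per passage by endpoint dilution.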

[6] = system: HL2/3 cells expressing HIV-1 gp120 and gp41 fusing with HeLa-CD4-LTR-β-gal cells; experiment: Fusion inhibition assay; assay type: cell-based; conditions: read-out: Fusion inhibition EC50 ± SD
Summary of the method: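 HeLa-CD4-LTR-β-Gal cells incubated with test compound for 1 h at 37°C/5% CO2, then co-cultured 48 h with HL2/3 cells. Cells lysed and β-galactosidase expression measured by chemiluminescent Gal-Screen.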

Cc1cn([C@H]2C[C@H](N=[N+]=[N-])[C@@H](CO)O2)c(=O)[nH]c1=O [AZT, reference compound]
EC50 ([1]; Human immunodeficiency virus 1, read-out: Mean EC50 ± SD, positive control, AZT- and NNRTI-resistant, RT 4xAZT/L100I): 4 nM | EC50 ([1]; Human immunodeficiency virus 1, read-out: Mean EC50 ± SD, positive control, AZT- and NNRTI-resistant, RT 4xAZT/Y181C): 7 nM | EC50 ([1]; Human immunodeficiency virus 1, read-out: Mean EC50 ± SD, positive control, Atazanavir-resistant, PR I50L): 1.5 nM | EC50 ([1]; Human immunodeficiency virus 1, read-out: Mean EC50 ± SD, positive control, Didanosine-resistant, RT L74V): 2 nM | EC50 ([1]; Human immunodeficiency virus 1, read-out: Mean EC50 ± SD, positive control, Enfuviritide-resistant, Env V38A/N126K): 1.5 nM | EC50 ([1]; Human immunodeficiency virus 1, read-out: Mean EC50 ± SD, positive control, Indinavir-, Ritonavir-resistant, PR I84V): 2.5 nM | EC50 ([1]; Human immunodeficiency virus 1, read-out: Mean EC50 ± SD, positive control, Indinavir-, Ritonavir-resistant, PR V82A): 3.5 nM | EC50 ([1]; Human immunodeficiency virus 1, read-out: Mean EC50 ± SD, positive control, Indinavir-, Ritonavir-resistant, PR V82F/I84V): 2 nM | EC50 ([1]; Human immunodeficiency virus 1, read-out: Mean EC50 ± SD, positive control, Lamivudine-resistant, RT M184V): 0.55 nM | EC50 ([1]; Human immunodeficiency virus 1, read-out: Mean EC50 ± SD, positive control, NNRTI-resistant, RT K103N/Y181C): 2 nM | EC50 ([1]; Human immunodeficiency virus 1, read-out: Mean EC50 ± SD, positive control, NNRTI-resistant, RT K103N): 0.9 nM | EC50 ([1]; Human immunodeficiency virus 1, read-out: Mean EC50 ± SD, positive control, NNRTI-resistant, RT L100I): 0.65 nM | EC50 ([1]; Human immunodeficiency virus 1, read-out: Mean EC50 ± SD, positive control, NNRTI-resistant, RT V106A): 2 nM | EC50 ([1]; Human immunodeficiency virus 1, read-out: Mean EC50 ± SD, positive control, NNRTI-resistant, RT V108I): 1.5 nM | EC50 ([1]; Human immunodeficiency virus 1, read-out: Mean EC50 ± SD, positive control, NNRTI-resistant, RT V179D): 1 nM | EC50 ([1]; Human immunodeficiency virus 1, read-out: Mean EC50 ± SD, positive control, NNRTI-resistant, RT Y181C): 1 nM | EC50 ([1]; Human immunodeficiency virus 1, read-out: Mean EC50 ± SD, positive control, NNRTI-resistant, RT Y188C): 1.5 nM | EC50 ([1]; Human immunodeficiency virus 1, read-out: Mean EC50 ± SD, positive control, Raltegravir-resistant, IN Q148H/G140S): 2 nM | EC50 ([1]; Human immunodeficiency virus 1, read-out: Mean EC50 ± SD, positive control, Saquinavir-resistant, PR G48V/L90M): 3.5 nM

COc1cc(-c2ccc(/N=N/c3ccc4c(S(=O)(=O)O)cc(S(=O)(=O)O)c(N)c4c3O)c(OC)c2)ccc1/N=N/c1ccc2c(S(=O)(=O)O)cc(S(=O)(=O)O)c(N)c2c1O [Chicago sky blue, reference compound]
EC50 [2]: 0.64 µg/mL (≈ 0.707 µM)

Cc1ccnc2c1NC(=O)c1cccnc1N2C1CC1 [NVP, reference compound]
EC50 ([1]; Human immunodeficiency virus 1, read-out: Mean EC50 ± SD, positive control, AZT-resistant, RT 4xAZT (D67N/K70R/T215Y/K219Q)): 35 nM

CC(C)c1nc(CN(C)C(=O)N[C@H](C(=O)N[C@@H](Cc2ccccc2)C[C@H](O)[C@H](Cc2ccccc2)NC(=O)OCc2cncs2)C(C)C)cs1 [RTV, reference compound]
Mean EC50 ± SD, positive control ([1]; {}): RTV 0.06 ± 0.02 nM

Cc1nnc(C(=O)NC(C)(C)c2nc(C(=O)NCc3ccc(F)cc3)c(O)c(=O)n2C)o1 [Raltegravir, reference compound]
EC50 ([3]; read-out: PBMC/HIV-1 EC50 ± SD, Multi-drug resistant AD. MDR): 2980 ± 540 nM | EC50 ([3]; read-out: PBMC/HIV-1 EC50 ± SD, Multi-drug resistant MDR769): 2370 ± 1510 nM | EC50 ([3]; read-out: PBMC/HIV-1 EC50 ± SD, NNRTI-resistant A17R): 1990 ± 40 nM | EC50 ([3]; read-out: PBMC/HIV-1 EC50 ± SD, NNRTI-resistant N119): 3540 ± 890 nM | EC50 ([3]; read-out: PBMC/HIV-1 EC50 ± SD, PI-resistant 144-44): 3870 ± 3250 nM | EC50 ([3]; read-out: PBMC/HIV-1 EC50 ± SD, PI-resistant 1002-60): 2970 ± 230 nM | EC50 ([3]; read-out: PBMC/HIV-1 EC50 ± SD, PI-resistant 1022-48): 1320 ± 170 nM | EC50 ([3]; read-out: PBMC/HIV-1 EC50 ± SD, PI-resistant 1026-60): 1770 ± 850 nM | EC50 ([3]; read-out: PBMC/HIV-1 EC50 ± SD, PI-resistant 1064-52): 860 ± 490 nM | EC50 ([3]; read-out: PBMC/HIV-1 EC50 ± SD, Wild Type 92US727): 10500 ± 12700 nM

CC(C)(C)NC(=O)[C@@H]1C[C@@H]2CCCC[C@@H]2CN1C[C@@H](O)[C@H](Cc1ccccc1)NC(=O)[C@H](CC(N)=O)NC(=O)c1ccc2ccccc2n1 [Saquinavir, reference compound]
RT ([4]; Passage 1, 20 nM): 25 cpm | TCID50/mL ([4]; Passage 1, 20 nM): 0 TCID50/mL | p24 ([4]; Passage 1, 20 nM): 794 pg/mL | RT ([4]; Passage 2, 20 nM): 107 cpm | TCID50/mL ([4]; Passage 2, 20 nM): 0 TCID50/mL | p24 ([4]; Passage 2, 20 nM): 1589 pg/mL | RT ([4]; Passage 3, 20 nM): 68 cpm | TCID50/mL ([4]; Passage 3, 20 nM): 0 TCID50/mL | p24 ([4]; Passage 3, 20 nM): 1085 pg/mL | RT ([5]; Passage 1, 12.5 nM): 281 cpm | TCID50/mL ([5]; Passage 1, 12.5 nM): 3.08 × 10^3 TCID50/mL | p24 ([5]; Passage 1, 12.5 nM): 971 pg/mL | RT ([5]; Passage 2, 12.5 nM): 1394 cpm | TCID50/mL ([5]; Passage 2, 12.5 nM): 8.30 × 10^3 TCID50/mL | p24 ([5]; Passage 2, 12.5 nM): 3505 pg/mL | RT ([5]; Passage 3, 12.5 nM): 7015 cpm | TCID50/mL ([5]; Passage 3, 12.5 nM): 1.09 × 10^5 TCID50/mL | p24 ([5]; Passage 3, 12.5 nM): 61,275 pg/mL

enfuvirtide [reference compound]
EC50 [6]: 80 nM
